Results on four compounds are retold here after ChEMBL document CHEMBL4725492, “Dioxane-Linked Amide Derivatives as Novel Bacterial Topoisomerase Inhibitors against Gram-Positive Staphylococcus aureus” (ACS Med Chem Lett, 2020).

≈ marks a conversion by molar mass, not a printed value. Calls of active or inactive are those of the source. No cut-off for these calls is given here.

In the first data set the target is T1, DNA gyrase (Staphylococcus aureus) (UniProt P0A0K8+P20831). As to the kind of experiment: Inhibition of Staphylococcus aureus DNA gyrase assessed as double-strand break at 100 uM using relaxed pBR322 as substrate by ethidium bromide-based gel electrophoresis. It counts as protein-complex assay.
Settings: not given
The method, boiled down:
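Gyrase-mediated DNA cleavage reactions with test agent across 0.1–100 μM. Products were resolved on ethidium-stained gels into negatively supercoiled, nicked and linear forms. DSBs were taken as percent of total lane fluorescence in the linear band, correcting for the different emission of supercoiled versus linear and nicked DNA. Cleavage in enzyme-only controls was subtracted.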
Consider `O=C(O)c1cn(C2CC2)c2cc(N3CCNCC3)c(F)cc2c1=O`, for which the inhibition entry is “Active”.

A further data set concerns the target T1, DNA gyrase (Staphylococcus aureus). Put plainly: Inhibition of Staphylococcus aureus DNA gyrase assessed as double-strand break at upto 100 uM using relaxed pBR322 as substrate by ethidium bromide-based gel electrophoresis. It counts as protein-complex assay. Particulars: dose microM <=100. An outline of the steps: (§1)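 S. aureus gyrase-mediated DNA cleavage: compound was incubated with enzyme and DNA, and products were resolved on an ethidium-stained gel into negatively supercoiled, nicked (single-strand break) and linear (double-strand break) forms. Lane fluorescence was corrected for differential band emission. Percent of each form was calculated, and enzyme-only cleavage was subtracted. Concentrations spanned 0.1 nM–200 μM, with a 20 μM single-point screen. Results are mean ± SD or range.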
In the case of `COc1ccc2nccc(CC[C@H]3OC[C@H](NC(=O)c4ccc5c(c4)OCCO5)CO3)c2c1`, the inhibition entry was “inactive”.

The next data set shares this target. As to the kind of experiment: Inhibition of Staphylococcus aureus DNA gyrase assessed as single-strand break at 100 to 200 uM using relaxed pBR322 as substrate by ethidium bromide-based gel electrophoresis. Particulars: dose microM 100-200. It counts as protein-complex assay. The method, boiled down:
as §1
Take `O=c1ccc2ncc(=O)n3c2n1C[C@H]3CN1CCC(NCc2cc3c(cn2)OCCC3)CC1`: the inhibition result is “Active”.

The target is the same in the next data set. Put plainly: Inhibition of Staphylococcus aureus DNA gyrase assessed as double-strand break using relaxed pBR322 as substrate by ethidium bromide-based gel electrophoresis. It counts as protein-complex assay. Conditions: dose microM 0.0001-20. The method, boiled down: as §1
Turning to `COc1ccc2nccc(CC[C@H]3OC[C@H](NC(=O)c4ccc5c(c4)NC(=O)CS5)CO3)c2c1`, the inhibition result was “Dose-dependent effect”.

Test system in a further data set: not listed separately
Put plainly: Growth inhibition of human K/VP.5 cells incubated for 48 hrs by sulforhodamine B assay. It counts as functional.
Settings: not given
Background: The SRB assay estimates cell density from bound dye.
For the compound `COc1ccc2nccc(CC[C@H]3OC[C@H](NC(=O)c4ccc5c(c4)NC(=O)CS5)CO3)c2c1`, the INH is over 200 µM.

Another data set concerns the target T1, DNA gyrase (Staphylococcus aureus). As to the kind of experiment: Inhibition of Staphylococcus aureus DNA gyrase assessed as single-strand break using relaxed pBR322 as substrate by ethidium bromide-based gel electrophoresis.
Settings: not given
It counts as protein-complex assay. An outline of the steps:
as §1
As for `COc1ccc2nccc(CC[C@H]3OC[C@H](NC(=O)c4ccc5c(c4)OCCO5)CO3)c2c1`, the inhibition entry is “Dose-dependent effect”.
Turning to `COc1ccc2nccc(CC[C@H]3OC[C@H](NC(=O)c4ccc5c(c4)NC(=O)CS5)CO3)c2c1`, the inhibition result is “Dose-dependent effect”.

The target in the next data set is DNA gyrase (Staphylococcus aureus, UniProt P0A0K8+P20831). As to the kind of experiment: Inhibition of Staphylococcus aureus DNA gyrase using relaxed pBR322 as substrate by gel electrophoresis. It counts as protein-complex assay.
Settings: not given
As for `COc1ccc2nccc(CC[C@H]3OC[C@H](NC(=O)c4ccc5c(c4)OCCO5)CO3)c2c1`, 3700 nM corresponded to half-maximal inhibition (IC50).
Regarding `COc1ccc2nccc(CC[C@H]3OC[C@H](NC(=O)c4ccc5c(c4)NC(=O)CS5)CO3)c2c1`, the IC50 (commonly the concentration at which inhibition is half-maximal) worked out at 130 nM.

The next data set addresses T1, DNA gyrase (Staphylococcus aureus). As to the kind of experiment: Inhibition of Staphylococcus aureus DNA gyrase assessed as double-strand break at 100 to 200 uM using relaxed pBR322 as substrate by ethidium bromide-based gel electrophoresis. It counts as protein-complex assay. Particulars: dose microM 100-200. The method, boiled down:
as §1
For the compound `O=c1ccc2ncc(=O)n3c2n1C[C@H]3CN1CCC(NCc2cc3c(cn2)OCCC3)CC1`, the inhibition result was “inactive”.

The next data set has as its system K562. Put plainly: Growth inhibition of human K562 cells incubated for 48 hrs by sulforhodamine B assay. In kind it is functional.
Settings: not given
On to `COc1ccc2nccc(CC[C@H]3OC[C@H](NC(=O)c4ccc5c(c4)NC(=O)CS5)CO3)c2c1`, for which the INH was over 200 µM.

Another data set addresses Topoisomerase IV (Staphylococcus aureus, UniProt P0C1S7+P0C1U9). Put plainly: Inhibition of Staphylococcus aureus topoisomerase-4 assessed as reduction in decatenation of kinetoplast DNA agarose gel electrophoresis method.
Settings: not given
It counts as protein-complex assay.
With `COc1ccc2nccc(CC[C@H]3OC[C@H](NC(=O)c4ccc5c(c4)OCCO5)CO3)c2c1`, the IC50 is over 200000 nM.
Take `COc1ccc2nccc(CC[C@H]3OC[C@H](NC(=O)c4ccc5c(c4)NC(=O)CS5)CO3)c2c1`: the IC50 was found to be 700 nM.

The next data set relates to Staphylococcus aureus. As to the kind of experiment: Antibacterial activity against Staphylococcus aureus ATCC 29213 by CLSI based agar dilution method. In kind it is functional.
Settings: not given
(Agar dilution tests growth on a series of plates holding different concentrations.)
With `COc1ccc2nccc(CC[C@H]3OC[C@H](NC(=O)c4ccc5c(c4)OCCO5)CO3)c2c1`, it took 1 µg/mL (≈ 2.22 µM) to inhibit growth (MIC).
As to `COc1ccc2nccc(CC[C@H]3OC[C@H](NC(=O)c4ccc5c(c4)NC(=O)CS5)CO3)c2c1`, the MIC – broadly, the lowest concentration found to suppress growth – is 0.03 µg/mL (≈ 0.0626 µM).

A further data set has as its target T1, DNA gyrase (Staphylococcus aureus). Put plainly: Inhibition of Staphylococcus aureus DNA gyrase assessed as double-strand break at 20 uM using relaxed pBR322 as substrate by ethidium bromide-based gel electrophoresis. In kind it is protein-complex assay.
Settings: not given
An outline of the steps: as §1
Turning to `COc1ccc2nccc(CC[C@H]3OC[C@H](NC(=O)c4ccc5c(c4)OCCO5)CO3)c2c1`, the inhibition entry is “inactive”.

The next data set concerns Staphylococcus aureus. As to the kind of experiment: Antibacterial activity against Staphylococcus aureus D83N by CLSI based agar dilution method. It counts as functional.
Settings: not given
In turn, `COc1ccc2nccc(CC[C@H]3OC[C@H](NC(=O)c4ccc5c(c4)OCCO5)CO3)c2c1` registered an MIC of over 32 µg/mL.
In turn, `COc1ccc2nccc(CC[C@H]3OC[C@H](NC(=O)c4ccc5c(c4)NC(=O)CS5)CO3)c2c1` displayed an MIC of over 64 µg/mL.

A further data set relates to Staphylococcus aureus. Put plainly: Antibacterial activity against Staphylococcus aureus USA300 by CLSI based agar dilution method. It counts as functional.
Settings: not given
Consider `COc1ccc2nccc(CC[C@H]3OC[C@H](NC(=O)c4ccc5c(c4)OCCO5)CO3)c2c1`, for which 1 µg/mL (≈ 2.22 µM) was the least that counted as inhibitory (MIC).
As for `COc1ccc2nccc(CC[C@H]3OC[C@H](NC(=O)c4ccc5c(c4)NC(=O)CS5)CO3)c2c1`, the MIC was at most 0.125 µg/mL.

Another data set deals with Voltage-gated inwardly rectifying potassium channel KCNH2 (Homo sapiens, UniProt Q12809). As to the kind of experiment: Inhibition of human ERG.
Settings: not given
Take `COc1ccc2nccc(CC[C@H]3OC[C@H](NC(=O)c4ccc5c(c4)OCCO5)CO3)c2c1`: the IC50 was over 100000 nM.

The data set is the same for the next values; noted with them: human.
`COc1ccc2nccc(CC[C@H]3OC[C@H](NC(=O)c4ccc5c(c4)NC(=O)CS5)CO3)c2c1` came in with an INH of over 30 µM.

The target in a further data set is DNA topoisomerase 2-alpha (Homo sapiens, UniProt P11388). Put plainly: Inhibition of human topoisomerase 2alpha relative to control.
Settings: not given
The method, boiled down: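 Human topoisomerase IIα decatenation activity was tested at a single concentration of 100 μM and reported as percent inhibition.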
As to `COc1ccc2nccc(CC[C@H]3OC[C@H](NC(=O)c4ccc5c(c4)NC(=O)CS5)CO3)c2c1`, the “inhibition (INH)” value came to 37%.

The test system of another data set is Staphylococcus aureus. As to the kind of experiment: Antibacterial activity against Staphylococcus aureus 3527 by CLSI based agar dilution method. It counts as functional.
Settings: not given
Compound `COc1ccc2nccc(CC[C@H]3OC[C@H](NC(=O)c4ccc5c(c4)OCCO5)CO3)c2c1` displayed an MIC of 0.5 µg/mL (≈ 1.11 µM).
On to `COc1ccc2nccc(CC[C@H]3OC[C@H](NC(=O)c4ccc5c(c4)NC(=O)CS5)CO3)c2c1`, for which the MIC is at most 0.125 µg/mL.

Another data set concerns the target T1, DNA gyrase (Staphylococcus aureus). As to the kind of experiment: Inhibition of Staphylococcus aureus DNA gyrase assessed as single-strand break at 20 uM using relaxed pBR322 as substrate by ethidium bromide-based gel electrophoresis. In kind it is protein-complex assay.
Settings: not given
An outline of the steps: as §1
Turning to `COc1ccc2nccc(CC[C@H]3OC[C@H](NC(=O)c4ccc5c(c4)OCCO5)CO3)c2c1`, the inhibition result was “Active”.
